UPR CHOP act – apoptotic UPR (CHOP) activation; CHO-CHOP luciferase reporter, luminescence; percent of tunicamycin response over DMSO baseline; activation, % at 10 µM; 0.34% of 330,000 active;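 active means at 10 µM dose, activation of 40% or more, normalized to positive control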;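 further: 100% = tunicamycin at 10 µg/mL and 0% = DMSO alone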
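Assay system: CHO cells with stable CHOP pathway luciferase reporter; Buffer or medium: F12 plus 10% serum; Times: 16-18 h cell attachment, then 6 h compound exposure, 37 °C; Signal: luciferase luminescence; Read-out basis: percent activation relative to tunicamycin control; Control set: tunicamycin high control, DMSO low control.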
NS3 helicase inh – blocks Hepatitis C virus NS3 helicase unwinding | NS3 helicase DNA unwinding, Cy5 molecular beacon fluorescence | inhibition, % at 10.9 µM | 0.56% of 290,000 active;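 active means inhibition above the mean of all tested compounds plus 3 SD, set per campaign, cut at about 35% in these data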;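 further: 0% = DMSO wells and 100% = thioflavine S control wells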
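System: Hepatitis C virus NS3 helicase domain fragment enzyme | Reagent: Annealed dual-labelled DNA beacon duplex, ATP-started | Compound dosing: 10.9 µM single point, 0.8% DMSO | Incubation: 1 h reaction at 25 °C, ATP-initiated | Technique: Cy5 fluorescence | Evaluation: Percent inhibition from t60/t0 fluorescence ratio | Benchmarks: Low DMSO, high thioflavine S at 110 µM | Replication: Singlicate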
p97 ATPase inh – human p97 ATPase inhibition; recombinant p97 ATPase, Kinase-Glo ATP luminescence, 3 h; P55072; AID 1481; 0.42% of 220,000 active; inhibition, % at 8 µM; in the data active means inhibition above about 15%;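 further: 0% = DMSO vehicle and 100% = wells lacking enzyme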
Target sequence (P55072 whole entry, looked up): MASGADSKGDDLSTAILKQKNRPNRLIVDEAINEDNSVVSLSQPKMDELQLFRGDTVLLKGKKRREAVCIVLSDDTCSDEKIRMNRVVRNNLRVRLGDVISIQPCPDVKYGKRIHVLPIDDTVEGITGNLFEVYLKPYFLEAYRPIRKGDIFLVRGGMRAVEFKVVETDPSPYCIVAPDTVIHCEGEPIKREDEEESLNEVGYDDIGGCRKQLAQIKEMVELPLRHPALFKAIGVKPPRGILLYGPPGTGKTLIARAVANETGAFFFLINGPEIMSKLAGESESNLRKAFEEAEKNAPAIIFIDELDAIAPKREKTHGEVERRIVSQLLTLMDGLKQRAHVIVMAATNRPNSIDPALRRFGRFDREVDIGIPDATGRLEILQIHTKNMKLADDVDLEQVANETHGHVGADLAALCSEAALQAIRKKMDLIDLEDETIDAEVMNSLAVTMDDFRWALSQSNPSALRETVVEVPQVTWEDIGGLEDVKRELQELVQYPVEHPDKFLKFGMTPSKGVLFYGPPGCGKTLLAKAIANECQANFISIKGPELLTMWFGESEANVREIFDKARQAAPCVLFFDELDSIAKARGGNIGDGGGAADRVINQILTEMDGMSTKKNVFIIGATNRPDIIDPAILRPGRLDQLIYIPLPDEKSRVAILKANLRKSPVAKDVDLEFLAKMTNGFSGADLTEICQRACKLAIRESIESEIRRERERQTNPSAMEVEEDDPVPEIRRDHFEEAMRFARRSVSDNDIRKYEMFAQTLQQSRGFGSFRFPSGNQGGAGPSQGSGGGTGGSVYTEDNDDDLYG
CHOP inhibitor – CHOP inhibition in unfolded protein response | CHO-K1 CHOP-promoter luciferase, tunicamycin-induced, 15-18 h | inhibition, % at 10 µM | 3.8% of 220,000 active;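 active means compounds that reduced the stress-induced luciferase reporter signal by more than about 70% of percent inhibition, limit read from the data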;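 further: 0% = tunicamycin plus vehicle and 100% = wells without tunicamycin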
XBP1 UPR activ – adaptive UPR (XBP1) activation. activation, % at 20 µM. CHO-XBP1 luciferase reporter, IRE1-XBP1 UPR activation, luminescence; percent of tunicamycin response, DMSO as zero. AID 463104. 0.33% of 330,000 active;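 active means versus positive control, 20 µM dose yields 30% or more activation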;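 further: 100% = tunicamycin at 10 µg/mL and 0% = DMSO only wells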
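Material: CHO cell line with stable XBP1 luciferase reporter; buffer or medium: F12 medium containing 10% fetal bovine serum; compound: single point, 20 µM final compound, 1% DMSO; incubation: 6 h treatment, 37 °C; measured by: glow luminescence from Steady-Glo reagent; evaluation: activation, % of tunicamycin; control set: tunicamycin high, DMSO low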
PfM18AAP inh – blocks P. falciparum M18 aspartyl aminopeptidase | recombinant PfM18AAP, H-Glu-NHMec fluorogenic cleavage | inhibition, % at 7.35 µM | 1.2% of 290,000 active | AID 1822;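 active means inhibition above the campaign mean inhibition over all tested compounds plus 3 SD, cut at about 28% in these data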;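 further: 0% = plate median of test compound wells and 100% = 2 mM ZnCl2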
CHOP inh conf – confirmation of CHOP induction inhibitors | inhibition, % at 10 µM | CHO-CHOP promoter luciferase reporter, tunicamycin-induced, luminescence | shares compounds with CHOP inhibitor | 45% of 2,100 active;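 active means mean of three repeat readings of reporter signal inhibition above a set limit, cut at about 70% in these data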;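 further: 0% = tunicamycin plus vehicle and 100% = wells lacking tunicamycin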
The depositor's hits bear a star. Rows were chosen to be rich in hits. Some 4.5% of all compounds tested hit in one or more screens of this group.

`COc1ccc(C(=O)NCc2cc(C)nc3ccccc23)cc1` gave UPR CHOP act -2, NS3 helicase inh -3, p97 ATPase inh 4, CHOP inhibitor 2, XBP1 UPR activ -1 and PfM18AAP inh -1.
CCOC(=O)C1=C(C)NC(C)=C(C(=O)OCC)C1/C=C/c1ccccc1 was read as UPR CHOP act 2, NS3 helicase inh -6, p97 ATPase inh -4, CHOP inhibitor 99*, XBP1 UPR activ 1, PfM18AAP inh -3 and CHOP inh conf 92*.
`CC(C)N1CCc2c(sc(NC(=O)c3ccc([N+](=O)[O-])o3)c2C(N)=O)C1` gave UPR CHOP act 6, NS3 helicase inh -8, XBP1 UPR activ -6 and PfM18AAP inh 1.
For CCc1ccc(OCC(=O)NNC(=O)CSc2ncnc3sc(C)c(C)c23)cc1 the results were UPR CHOP act 1, NS3 helicase inh 6, p97 ATPase inh 1, CHOP inhibitor 101*, XBP1 UPR activ 3, PfM18AAP inh 12 and CHOP inh conf 13.
CCc1ccc(/C=C2\SC(=S)N(CCCC(=O)Nc3ccccn3)C2=O)cc1 was read as UPR CHOP act -10, NS3 helicase inh 9, p97 ATPase inh -1, CHOP inhibitor 102*, XBP1 UPR activ -9, PfM18AAP inh 4 and CHOP inh conf 126*.
CCCC(=O)N1CCN(c2ccc(NC(=O)c3cc4ccccc4o3)cc2Cl)CC1 was read as UPR CHOP act -6, NS3 helicase inh -4, p97 ATPase inh 5, XBP1 UPR activ -8, PfM18AAP inh 0 and CHOP inh conf 109*.
CCCC(C)C(=O)Nc1nc(C)c(-c2csc(Nc3ccccc3OC)n2)s1 (centres undefined) was read as UPR CHOP act 2, NS3 helicase inh 20, p97 ATPase inh -5, CHOP inhibitor 35, XBP1 UPR activ -2 and PfM18AAP inh 8.
CC(C)(C)c1ccc(CN2N=Nc3ccccc3S2(=O)=O)cc1 was read as UPR CHOP act -5, NS3 helicase inh 34, p97 ATPase inh 5, CHOP inhibitor 108*, XBP1 UPR activ -5, PfM18AAP inh 2 and CHOP inh conf 124*.
Screening Cc1ccc(C(=O)NNC(=S)NC(=O)c2ccc(Cl)cc2Cl)cc1 returned UPR CHOP act 0, NS3 helicase inh 8, p97 ATPase inh 6, CHOP inhibitor 98*, XBP1 UPR activ 5, PfM18AAP inh -8 and CHOP inh conf 8.
`O=C(NC1CCCCNC1=O)c1ccco1` (centres undefined) gave UPR CHOP act -2, NS3 helicase inh -4, XBP1 UPR activ -4 and PfM18AAP inh 4.
For Cc1cc(C(=O)CSc2ncnc3ccccc23)c(C)n1C1CC1 the results were UPR CHOP act 2 and XBP1 UPR activ 0.
`O=C1CCCN1C(=O)CSc1ccc2ccccc2n1` gave UPR CHOP act 2 and XBP1 UPR activ -1.
Screening COc1ccc(OCC(=O)O/N=C(\N)Cc2ccc(Cl)cc2)cc1 returned UPR CHOP act 3, NS3 helicase inh 0, p97 ATPase inh -1, CHOP inhibitor 10, XBP1 UPR activ -2 and PfM18AAP inh 5.
Screening CCN1C(=O)c2ccc(C(=O)Nc3cccc(C(=O)O)c3)cc2C1=O returned UPR CHOP act -6, NS3 helicase inh 11, XBP1 UPR activ -8 and PfM18AAP inh -6.
For Cc1cccc(NC(=O)C2(C)CC3c4ccccc4C2c2ccccc23)c1 (centres undefined) the results were UPR CHOP act 2, NS3 helicase inh 2, p97 ATPase inh 3, CHOP inhibitor 103*, XBP1 UPR activ 2, PfM18AAP inh -4 and CHOP inh conf -9.
Cc1ccc(OCC(O)CNC2CCCC2)c(C)c1 (centres undefined) was read as UPR CHOP act -1, NS3 helicase inh -3, XBP1 UPR activ -2 and PfM18AAP inh -2.
For CC(C)C(NC(=O)c1ccc(F)cc1)C(=O)N1CCN(c2ccccn2)CC1 (centres undefined) the results were UPR CHOP act -2 and XBP1 UPR activ -3.
`COc1cc(/C=N/N2CCN(C3c4ccccc4-c4ccccc43)CC2)ccc1O` gave UPR CHOP act 0, NS3 helicase inh -12, p97 ATPase inh 5, CHOP inhibitor 106*, XBP1 UPR activ -3, PfM18AAP inh -11 and CHOP inh conf 38.
COC(=O)[C@@H](N)Cc1ccc(O)c(O)c1 was read as UPR CHOP act -2, CHOP inhibitor -19 and XBP1 UPR activ -7.
For CCOc1ccc(CCNC(=O)COC(=O)CSc2ccc(C)cc2)cc1OCC the results were UPR CHOP act 0 and XBP1 UPR activ -1.
For Cc1ccc(NC(=O)CSCC(=O)N2CCCc3ccccc32)cc1 the results were UPR CHOP act 2 and XBP1 UPR activ 1.
`C=CCOc1c(Cl)cc(CNCCCN2CCOCC2)cc1OC` gave UPR CHOP act 0, NS3 helicase inh -7, XBP1 UPR activ -5 and PfM18AAP inh 2.
`CC1=CC(C)(C)N2C(=O)C3(SCC(=O)N3c3ccc(F)cc3)c3cc(C)cc1c32` (centres undefined) gave UPR CHOP act -1, NS3 helicase inh -1, p97 ATPase inh -4, CHOP inhibitor 108*, XBP1 UPR activ 2, PfM18AAP inh -17 and CHOP inh conf 112*.
O=C(CC(NC(=O)c1ccccc1)c1ccccc1)Nc1cccc2ccccc12 (centres undefined) was read as UPR CHOP act -1, NS3 helicase inh 4, p97 ATPase inh 3, CHOP inhibitor 104*, XBP1 UPR activ -1, PfM18AAP inh 2 and CHOP inh conf 1.
`COc1ccccc1N1CCN(C(c2cc3ccc(C)cc3[nH]c2=O)c2nnnn2C2CCCC2)CC1` (centres undefined) gave UPR CHOP act 1, NS3 helicase inh 3, p97 ATPase inh 4, CHOP inhibitor 34, XBP1 UPR activ 0 and PfM18AAP inh 0.
`Cc1ccc(N(CC(=O)NCc2ccco2)C(=O)CCC(=O)Nc2nccs2)cc1C` gave UPR CHOP act 0, NS3 helicase inh -10, XBP1 UPR activ -4 and PfM18AAP inh 5.
For CC(C)Oc1ccc(C(CC(=O)O)n2cnnn2)cc1 (centres undefined) the results were UPR CHOP act 0, NS3 helicase inh -14, p97 ATPase inh 3, CHOP inhibitor 0, XBP1 UPR activ -2 and PfM18AAP inh -8.
